For test [1], the system named is HepG2. Briefly: Cytotoxicity against human HepG2 cells assessed as growth inhibition at 100 ug/mL after 120 hrs by MTT assay relative to control. It counts as functional. The following applies: HepG2, 120 h, read-out: GI. An outline of the steps:
(§1)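 MTT (10 μL of 5 mg/mL) added for 1 h at 37 °C. Formazan dissolved in 2-propanol for 4 h, read at 490 nm against cell-free blank. DMSO-carrier wells taken as 100% growth.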
Background: Formazan colour is commonly taken as a measure of viable cells.

Test [2] has as its system HepG2. Briefly: Cytotoxicity against human HepG2 cells assessed as growth inhibition at IC90 after 120 hrs by MTT assay relative to control. Type of test: functional. The method, boiled down:
as §1

The subject of test [3] is THP-1. Kind of test: Cytotoxicity against human THP1 cells assessed as growth inhibition at 100 ug/mL after 72 hrs by MTT assay relative to control. Type of test: functional. The following applies: THP-1, 72 h, read-out: GI. An outline of the steps:
(§2)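 Viability by MTT (1 h, 37 °C), formazan taken up in 2-propanol 4 h, absorbance 490 nm against cell-free blank. Medium with matching DMSO served as 100% growth.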

The test system of test [4] is THP-1. Kind of test: Cytotoxicity against human THP1 cells assessed as growth inhibition at IC90 after 72 hrs by MTT assay relative to control. Type of test: functional. The method, boiled down:
as §2

The test system of test [5] is MCF7. Briefly: Cytotoxicity against human MCF7 cells assessed as growth inhibition at 100 ug/mL after 192 hrs by MTT assay relative to control. Type of test: functional. The following applies: MCF7, 192 h, read-out: GI. The method, boiled down: (§3)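 MCF-7 cells at ~10^5 cells/mL, 24 h adherence at 37 °C. MTT read-out: 1 h with MTT at 37 °C, then 2-propanol solubilization for 4 h, OD 490 nm versus cell-free wells. Growth expressed relative to DMSO-only controls (100%).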

Test [6] concerns MCF7. Briefly: Cytotoxicity against human MCF7 cells assessed as growth inhibition at IC90 after 192 hrs by MTT assay relative to control. Type of test: functional. An outline of the steps:
as §3

Test [7] has as its system Escherichia coli. Kind of test: Antibacterial activity against Escherichia coli DH5[alpha] assessed as growth inhibition at IC90 after 6 hrs relative to control. Type of test: functional.
For test [8], the system named is Mycolicibacterium smegmatis. Briefly: Antimycobacterial activity against Mycobacterium smegmatis MC2 155 assessed as inhibition of cell viability at IC90 measured on day 3 by XTT assay in presence of menadione relative to control. Type of test: functional, str. MC2 155.
Test [9] deals with Mycobacterium tuberculosis. Kind of test: Antimycobacterial activity against Mycobacterium tuberculosis H37Ra assessed as inhibition of cell viability measured on day 8 by XTT assay in presence of menadione. It counts as functional, organism-based. The following applies: 192 h. An outline of the steps: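 H37Ra log-phase culture grown in M. pheli medium at 37 °C, sonicated, then seeded at about 10^5 cells/mL. Serial dilutions of DMSO-dissolved samples were tested, with isoniazid as positive control, at 37 °C in a CO2 incubator for 8 days. Viability was read by XTT (200 μM, 20 min) then menadione (60 μM, 40 min), OD470. IC50 and IC90 came from dose-response curves.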

Test [10] has as its system Escherichia coli. Kind of test: Antibacterial activity against Escherichia coli DH5[alpha] assessed as growth inhibition after 6 hrs. Type of test: functional.
The subject of test [11] is Mycolicibacterium smegmatis. Kind of test: Antimycobacterial activity against Mycobacterium smegmatis MC2 155 assessed as inhibition of cell viability measured on day 3 by XTT assay in presence of menadione. It counts as functional. The following applies: str. MC2 155, 72 h. An outline of the steps:
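M. smegmatis mc2 155 in microplate wells; on day 3, OD470 read as blank, then XTT (200 μM) added, shaken 1 min and held 20 min at 37 °C. Menadione (60 μM) was then added, mixed 1 min and held another 20 min at 37 °C before the final OD470 reading.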

For test [12], the system named is Mycobacterium tuberculosis. Kind of test: Antimycobacterial activity against Mycobacterium tuberculosis H37Ra assessed as inhibition of cell viability at 100 ug/mL measured on day 8 by XTT assay in presence of menadione. Type of test: functional, organism-based. The method, boiled down:
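M. tuberculosis H37Ra (ATCC 25177) grown aerobically to log phase in M. pheli medium at 37 °C, 150 rpm, then sonicated 2 min. About 10^5 cells/mL, 250 μL per well, exposed to DMSO-dissolved samples at 100 μg/mL and incubated at 37 °C in a CO2 incubator. Day 8 read-out: OD470 blank, XTT 200 μM for 20 min, menadione 60 μM for 40 min, then OD470.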

The subject of test [13] is HepG2. Briefly: Cytotoxicity against human HepG2 cells assessed as growth inhibition after 120 hrs by MTT assay. It counts as functional. The following applies: HepG2, 120 h. An outline of the steps: as §1
Test [14] deals with THP-1. Kind of test: Cytotoxicity against human THP1 cells assessed as growth inhibition after 72 hrs by MTT assay. Type of test: functional. The following applies: THP-1, 72 h. The method, boiled down: as §2
For test [15], the system named is MCF7. Briefly: Cytotoxicity against human MCF7 cells assessed as growth inhibition after 192 hrs by MTT assay. It counts as functional. The following applies: MCF7, 192 h. The method, boiled down:
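MCF-7 cells at ~10^5 cells/mL, 24 h adherence at 37 °C. […] MTT read-out: 1 h with MTT at 37 °C, then 2-propanol solubilization for 4 h, OD 490 nm versus cell-free wells. Growth expressed relative to DMSO-only controls (100%).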

Molecules are shown by their SMILES. Converted amounts (≈) assume the structure as drawn. The source made the active and inactive calls. The rule behind the calls is not given here.

For orientation: IC50 means the concentration at which inhibition is half-maximal. Broadly, the IC90 is the concentration at which the effect reaches the 90% level. Regarding `C[C@@H]1CC[C@H]2C(C)(C)CCC[C@]2(C)[C@@]12CC[C@]1(CO[C@H](O)C1)O2`, the results for the inhibition of growth at 100 µg/mL in the test on HepG2 [1], in the test with THP-1 [3] and in the test with MCF7 [5] were 14.4%, 21.7% and 42.4%, respectively. In addition, the “growth inhibition (GI)” value with HepG2 [2] stood at 6.92%; in the test on THP-1 [4], 8.18%; in the test with MCF7 [6], 28.98%; in the test with Escherichia coli [7] it was 23.15%. In [8], the “inhibition (INH)” value worked out at 47.83%. Moreover, in test [9], the IC50 is 5.55 mg/L. Further, the concentration for an effect of 90% (IC90) in test [9] worked out at 14.9 mg/L.
Take `CO[C@H]1/C=C/O[C@@]2(C)Oc3c(C)c(O)c4c(O)c(c(/C=N/N5CCN(C)CC5)c(O)c4c3C2=O)NC(=O)/C(C)=C\C=C\[C@H](C)[C@H](O)[C@@H](C)[C@@H](O)[C@@H](C)[C@H](OC(C)=O)[C@@H]1C` [RIFAMPIN]: the values for the IC90 (in the test on Escherichia coli [10]; in test [11]) were 0.5 mg/L (≈ 0.608 µM) and 0.2 mg/L, respectively.
Turning to `NNC(=O)c1ccncc1` [ISONIAZID], the IC90 in test [9] turned out to be 0.055 mg/L.
As for `C=C[C@](C)(O)CC[C@@H]1[C@@]2(C)CCCC(C)(C)[C@H]2CC[C@@]1(C)O`, the inhibition of growth at 100 µg/mL with THP-1 [3] is 96.4%. For the same compound, the IC50 in test [9] was 5.95 mg/L.
As for `COc1cc(O)c2c(=O)cc(-c3ccc(O)c(OC)c3)oc2c1`, the inhibition result in test [12] is “inactive”.
With `C[C@@H]1CC[C@H]2C(C)(C)CCC[C@]2(C)[C@@]1(O)CC/C(=C/CO)CO`, the inhibition of growth at 100 µg/mL with HepG2 [1] worked out at 21.5%; with THP-1 [3], 9.07%; in the test with MCF7 [5], 3.54%. For the same compound, the “growth inhibition (GI)” value was found to be 21.48% in the test on HepG2 [2], 9.07% with THP-1 [4], 3.54% in the test with MCF7 [6] and 11.47% in the test on Escherichia coli [7]. The “inhibition (INH)” value in test [8] came to 30.57%. Moreover, in test [9], the IC50 was 9.8 mg/L.
With `CC(=O)O[C@H]1C(=O)[C@@]2(C)[C@H]([C@H](OC(=O)c3ccccc3)[C@]3(O)C[C@H](OC(=O)[C@H](O)[C@@H](NC(=O)c4ccccc4)c4ccccc4)C(C)=C1C3(C)C)[C@]1(OC(C)=O)CO[C@@H]1C[C@@H]2O` [PACLITAXEL], the concentration for an effect of 90% (IC90) in the test with HepG2 [13] worked out at 78.9 mg/L (≈ 92.4 µM); with THP-1 [14], 98.6 mg/L (≈ 115 µM); with MCF7 [15] it was 107 mg/L (≈ 125 µM). Also, the inhibition of growth at 100 µg/mL came out at 87.9% with HepG2 [1], 82.5% in the test on THP-1 [3] and 86.7% in the test with MCF7 [5].

Values taken from ChEMBL document CHEMBL2429830, “Antimycobacterial labdane diterpenes from Leucas stelligera” (J Nat Prod, 2013).
